This is a sample that favours compounds with a hit; in the whole collection about 3.4% have one here.
Wee1 stabilizer: inhibitors of human Wee1 degradation; P30291; HeLa Luc-Wee1K328M stability, luciferase luminescence; 100% = proteasome inhibitor MG132 effect; reporter increase, % at 5 µM; 1.2% of 220,000 active; AID 1321;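 active means activation above the mean of all tested compounds plus 3 SD, set per screening run, cut at about 8.8% in these data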;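 further: cells exposed to compound for 20 h before luminescence read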
Target sequence (P30291 whole entry K328M): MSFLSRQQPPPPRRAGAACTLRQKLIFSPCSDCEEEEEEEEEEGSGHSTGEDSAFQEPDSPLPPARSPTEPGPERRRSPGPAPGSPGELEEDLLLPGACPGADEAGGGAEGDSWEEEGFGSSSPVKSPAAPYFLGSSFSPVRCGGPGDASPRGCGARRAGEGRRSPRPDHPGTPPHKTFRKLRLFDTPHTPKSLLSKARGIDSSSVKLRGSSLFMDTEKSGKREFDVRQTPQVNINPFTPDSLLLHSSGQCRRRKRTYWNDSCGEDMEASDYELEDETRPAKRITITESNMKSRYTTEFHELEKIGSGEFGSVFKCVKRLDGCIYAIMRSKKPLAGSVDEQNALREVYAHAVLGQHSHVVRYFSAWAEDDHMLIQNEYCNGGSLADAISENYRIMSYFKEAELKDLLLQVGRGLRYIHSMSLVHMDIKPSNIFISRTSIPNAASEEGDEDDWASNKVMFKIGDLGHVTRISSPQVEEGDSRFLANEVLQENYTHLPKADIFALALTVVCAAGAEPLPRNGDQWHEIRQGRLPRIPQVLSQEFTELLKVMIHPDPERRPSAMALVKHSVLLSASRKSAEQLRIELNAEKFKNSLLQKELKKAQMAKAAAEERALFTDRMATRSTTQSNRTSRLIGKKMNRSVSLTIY
PHOSPHO1 inh: blocks human PHOSPHO1 phosphatase activity. inhibition, % at 13.3 µM. Q8TCT1. AID 1565. 1.1% of 290,000 active. recombinant PHOSPHO1, absorbance phosphatase assay; in the data active means inhibition above about 60%
HMGR II inh: blocks class II HMG-CoA reductase of Enterococcus faecalis | purified E. faecalis HMGR, NADPH absorbance 340 nm kinetic | inhibition, % at 10 µM | 0.41% of 190,000 active;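 active means inhibition above a set limit, the median over all tested compounds plus 3 SD, cut at about 9.5% in these data; inconclusive means no clear call, values can overlap the other calls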;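 further: enzyme runs in reverse so mevalonate oxidation gives rising NADPH absorbance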
Runt-CBFb FRET: Runt domain-CBFb interaction inhibition; Q01196+Q13951; Cerulean-Runt/Venus-CBFb FRET ratio 530/480, 1 h; inhibition, % at 20 µM; 0.46% of 220,000 active; AID 1496;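 active means inhibition over about 50% at 20 µM in the single-dose screen, limit read from the data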
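System: Cerulean-labeled Runt domain protein | Quantity: 100 nM of each labeled protein | Schedule: 1 h compound exposure, room temperature | Detection: Fluorescence energy transfer, 422 nm excitation, 530/480 nm emission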
Runt-SMMHC FRET: inhibitors of human RUNX1 Runt domain binding to CBFb-SMMHC; inhibition, % at 20 µM; 0.74% of 220,000 active; Cerulean-Runt/Venus-CBFb-SMMHC FRET ratio 530/480, 1 h;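 active means mean inhibition across duplicate retests at 20 µM reaching about 50%, limit read from the data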;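 further: inhibitors lower the FRET ratio by blocking Runt binding to CBFb-SMMHC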
RanGTP-Impb inh: disruptors of Ran-importin-beta complex formation – biochemical, FRET, CFP-Ran, YFP-importin-beta, homogeneous, primary screen; cell-free CFP-Ran/YFP-importin-beta FRET ratio; inhibition, % (test concentration not listed); 1.1% of 300,000 active; AID 2216;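 active means more than half of the replicate wells show a fall in the fluorescence ratio signal beyond about 16%, limit read from the data, passing the limit was not always enough; inconclusive means exactly half of the replicate wells pass the set limit; inactive means fewer than half of replicates pass the limit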
A number is an active result; 0 = inactive; ? = inconclusive; - = not tested or not shown.

SMILES	Wee1 stabilizer	PHOSPHO1 inh	HMGR II inh	Runt-CBFb FRET	Runt-SMMHC FRET	RanGTP-Impb inh
COC(=O)c1ccc(Cn2cc(Cl)cn2)cc1	0	0	0	0	0	0
Cc1cc(NO)nc(-c2ccc(Br)cc2)n1	0	96	0	0	0	0
COc1ccc(-c2cc(C(F)(F)F)c(C#N)c(=O)[nH]2)cc1	0	0	-	0	105	49
C=CCc1c(C)nc(SC)nc1Nc1ccc(C(C)=O)cc1	0	74	0	0	0	0
CCCN(CCC)c1ccc(/C=C/c2ccc3cc(OCC)ccc3n2)cc1	0	0	-	0	0	21
CN1C(N)=NC(=O)/C1=C/c1ccccc1F	0	0	0	0	0	31
Cc1ccc(S(=O)(=O)N2CCC(=O)N(C(CO)Cc3ccccc3)CC2)cc1 (stereo unspecified)	0	0	12	0	0	0
CC(=O)c1ccc(Nc2cc(C)nc3c(C)cccc23)cc1	10.3	0	0	-	-	?
COc1ccccc1NC(=S)NNC(=O)c1nn(C)c(C)c1Cl	0	79	0	0	0	0
O=C(CNC(=O)c1ccco1)N/N=C/c1c[nH]c2ccccc12	0	0	9.7	0	0	0
CN(C)CCCN(Cc1ccccc1)C(=S)Nc1ccc(OC(F)F)cc1	0	0	0	0	0	18
Cc1nc2sccn2c(=O)c1S(=O)(=O)Nc1ccc(N2CCN(S(C)(=O)=O)CC2)cc1	-	0	-	-	-	0
Cc1ccc(/C([O-])=C(/C(=S)NCc2ccco2)[n+]2ccccc2)cc1	0	100	0	0	0	0
Nc1nc(COc2ccccc2)cs1	0	0	0	0	0	0
NC(=O)COC(=O)c1ccc(-c2ccccc2)cc1	0	0	0	0	0	0
CCCCn1nnnc1SCC(=O)NC1CCCCC1	-	0	-	-	-	0
CC(=O)c1cccc(NC(=O)CCNC(=O)c2cccc(C)c2)c1	-	0	-	-	-	0
CCOC(=O)c1c(NC(=S)Nc2ccc(F)cc2)sc2c1CCC2	0	0	0	0	0	0
Cc1ccc(NC(=S)NNC(=O)CCn2cc(C)cn2)cc1	0	69	0	0	0	0
CC1CCCCC1NC(=O)CCCCCn1c(=S)[nH]c2ccccc2c1=O (stereo unspecified)	0	62.9	0	0	0	0
Clc1ccc(-c2nnc3n2CCCCS3)cc1	0	0	0	0	0	0
O=C(N/N=C\C=C\c1ccc2c(c1)OCO2)c1cccnc1	0	0	0	0	0	-
O=C1/C(=C/c2ccco2)Oc2c1ccc(O)c2CN1CCCCC1	0	0	0	0	0	0
COC(=O)C1=CN(Cc2ccccc2)C=C(C(=O)OC)C1c1ccc(OC)c(OC)c1	-	0	-	-	-	0
N#C/C(=C\c1ccc(Cl)cc1)c1nc2ncccc2[nH]1	0	0	0	0	0	36.0
SMILES	Wee1 stabilizer	PHOSPHO1 inh	HMGR II inh	Runt-CBFb FRET	Runt-SMMHC FRET	RanGTP-Impb inh
N#Cc1c(-c2ccccc2)cc(-c2ccccc2)[nH]c1=O	-	0	-	-	-	0
CC(=O)N(/N=C1\Sc2ccccc2C1=O)c1ccccc1	0	0	0	0	0	-
COc1ccc(OC)c(S(=O)(=O)NCc2ccccn2)c1	-	0	-	-	-	0
CCCn1c(=N)c(S(=O)(=O)c2ccc(F)cc2)cc2c(=O)n3ccccc3nc21	-	0	-	-	-	176
NC(=O)c1ccccc1NC(=O)NC1CCCCC1	11	0	0	0	0	0
CC(C)CNC(CC(=O)O)c1ccccc1 (stereo unspecified)	9.6	0	0	0	0	0
Cc1ccc(-c2noc(CN3CCC(C(N)=O)CC3)n2)cc1	0	0	0	0	0	0
CC(=O)NC12CC3CC(C1)CC(C(=O)Nc1nc4c(C)cccc4s1)(C3)C2	-	0	-	-	-	0
CCC(=O)Nc1cc(C)c(NC(=O)CCc2ccccc2)cn1	0	0	0	0	88.8	39.6
Cc1cccc(NC(=O)c2ccc(-c3ccccc3[N+](=O)[O-])o2)c1	0	0	10.2	0	0	0
CC(=O)Nc1ccc(NC(=O)C(C)n2nc(C)c([N+](=O)[O-])c2C)cc1 (stereo unspecified)	0	0	0	0	0	0
Cc1cccc(N2CC(C(=O)OCc3ccc([N+](=O)[O-])cc3)CC2=O)c1 (stereo unspecified)	0	60	0	0	0	0
Cc1ccc(/C=N/NC(=O)NC23CC4CC(CC(C4)C2)C3)o1	10.3	0	-	0	0	0
CC(=O)Nc1ccc(NC(=O)C(C)n2nc([N+](=O)[O-])c(Br)c2C)cc1 (stereo unspecified)	0	63.3	0	0	0	0
CCOCCCn1c(=N)c(S(=O)(=O)c2ccccc2)cc2c(=O)n3cc(C)ccc3nc21	-	0	-	-	-	160
CCn1c(=O)cc(SCC(=O)N2CCOCC2)c2ccccc21	0	0	0	0	0	0
Cn1c(=O)[nH]c(=O)c2c1nc(SCCN1CCCCC1)n2Cc1ccccc1	0	0	0	0	0	0
NS(=O)(=O)c1cccc(NC(=O)CCCNC(=O)c2ccc(Cl)cc2)c1	-	0	-	-	-	0
Cc1nn(-c2ccccc2)c2c1C1(C(=O)Nc3ccccc31)N1C(=N2)Sc2ccccc21 (stereo unspecified)	0	0	0	0	0	0
Cc1[nH]nc2c1C(c1ccco1)C(C#N)=C(N)O2 (stereo unspecified)	0	0	0	0	0	0
COc1cc(SSc2cc(OC)cc([N+](=O)[O-])c2N)c(N)c([N+](=O)[O-])c1	0	0	-	0	63.8	0
CCc1cc(C(=O)NNC(=S)NCc2ccccc2)cs1	0	91	0	0	0	0
COc1ccc(OC)c(S(=O)(=O)ON2C(=O)c3ccccc3C2=O)c1	-	0	-	-	-	0
S=c1[nH]nc(Cc2ccc(Br)cc2)n1/N=C/c1ccc(Cl)cc1	0	0	0	0	0	0
O=C(CCSc1ccccc1)Nc1nnc(-c2cccs2)o1	9.5	0	0	0	0	?
Cc1nn(C(C)C(=O)NNC(=S)Nc2ccc(F)cc2)c(C)c1[N+](=O)[O-] (stereo unspecified)	0	71.5	0	0	0	0
CN(C)CC(C)(C)CNS(=O)(=O)c1cccc(Cl)c1Cl	0	75	0	0	0	0
Nn1c(SCC(=O)Nc2cc(C(F)(F)F)ccc2Cl)nncc1=O	-	0	-	-	-	0

Source: PubChem BioAssay (several laboratories)
